Source: PubChem (several laboratories)
KCC2 mod: modulates chloride dependent transport by human KCC2; Q9H2X9; KCC2 cells, thallium flux FluoZin-2 fluorescence; B-score of Tl+ flux slope (higher = more flux/activation; lower = inhibition) at 10 µM; hit rate 2.2% among 190,000;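 active = thallium flux slope and its plate-corrected score both differing from the plate sample mean at a set confidence after two filtering rounds, in either direction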;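 note: slope of fluorescence scaled to starting intensity during 10 to 20 s after thallium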
Target sequence (Q9H2X9 whole entry, looked up): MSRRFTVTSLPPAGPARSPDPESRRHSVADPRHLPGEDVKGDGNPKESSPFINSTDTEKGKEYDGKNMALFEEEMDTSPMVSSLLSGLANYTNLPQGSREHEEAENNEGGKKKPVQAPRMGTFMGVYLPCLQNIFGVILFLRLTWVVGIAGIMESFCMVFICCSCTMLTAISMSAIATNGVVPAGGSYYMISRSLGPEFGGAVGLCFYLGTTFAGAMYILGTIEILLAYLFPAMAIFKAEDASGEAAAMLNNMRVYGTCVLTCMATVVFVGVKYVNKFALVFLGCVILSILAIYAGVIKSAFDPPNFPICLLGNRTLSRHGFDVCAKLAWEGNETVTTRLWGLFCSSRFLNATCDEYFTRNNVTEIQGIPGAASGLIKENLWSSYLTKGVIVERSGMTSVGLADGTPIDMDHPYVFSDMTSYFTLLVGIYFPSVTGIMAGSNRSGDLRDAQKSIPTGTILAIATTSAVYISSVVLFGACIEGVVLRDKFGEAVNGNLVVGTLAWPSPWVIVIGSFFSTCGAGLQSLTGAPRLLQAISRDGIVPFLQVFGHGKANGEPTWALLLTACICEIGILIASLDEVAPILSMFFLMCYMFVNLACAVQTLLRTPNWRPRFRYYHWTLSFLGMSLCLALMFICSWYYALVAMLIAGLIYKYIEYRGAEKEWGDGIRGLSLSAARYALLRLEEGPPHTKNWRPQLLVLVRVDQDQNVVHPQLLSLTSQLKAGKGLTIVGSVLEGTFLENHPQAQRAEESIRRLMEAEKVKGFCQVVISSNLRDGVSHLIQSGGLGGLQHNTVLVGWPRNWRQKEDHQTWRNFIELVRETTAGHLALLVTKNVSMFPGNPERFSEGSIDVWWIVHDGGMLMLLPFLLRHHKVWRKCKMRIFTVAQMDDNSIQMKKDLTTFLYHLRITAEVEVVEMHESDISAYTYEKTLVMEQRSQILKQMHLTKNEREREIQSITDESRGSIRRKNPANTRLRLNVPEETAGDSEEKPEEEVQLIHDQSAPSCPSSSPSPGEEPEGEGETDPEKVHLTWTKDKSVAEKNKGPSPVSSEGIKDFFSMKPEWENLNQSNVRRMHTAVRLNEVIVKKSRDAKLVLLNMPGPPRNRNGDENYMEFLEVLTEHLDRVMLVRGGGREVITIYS
RBBP9 inhibitor: inhibitors of human serine hydrolase RBBP9; inhibition, % at 7.94 µM; AID 1515; recombinant RBBP9, FP-Rh probe fluorescence polarization; hit rate 0.2% among 220,000;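 active = inhibition above the campaign mean of all tested compounds plus 3 SD, cut at about 14% in these data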;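 note: plate controls were DMSO wells with RBBP9 for no effect and wells lacking RBBP9 protein for full effect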
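Test system: recombinant human RBBP9. Quantity: 2.5 µM RBBP9 dispensing solution, before mixing. Detection: FP readout at 525/598 nm. Reagent: Serine-hydrolase probe FP-Rh, 375 nM pre-mixing. Measure: % inhibition. Control set: DMSO-treated enzyme wells and wells lacking RBBP9. Buffer or medium: Tris-NaCl-Pluronic buffer, pH 8.0. Times: preincubation 30 min plus labeling 45 min at 25 °C.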
WT yeast gro inh: growth inhibition of WT yeast, mitochondrial fusion screen. mitochondrial fusion phenotypic screen, WT strain. inhibition, % at 10 µM. hit rate 2.1% among 190,000; in the data active = inhibition above about 58%; tested in S. cerevisiae
ROMK mod: modulates human ROMK potassium channel activity; Tet-inducible ROMK, thallium flux fluorescence; actives lie on both sides; B-score at 10 µM; hit rate 2% among 130,000; AID 1918;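 active = signal ratio slope over the read window, or its plate-corrected B-score, at least 3 SD from the plate mean, either direction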;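 note: B-score of the F/F0 ratio slope over 7 to 12 s after thallium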
14-3-3 Bad inh: disrupts binding of bovine 14-3-3 zeta to phospho-Bad peptide. P63103. TR-FRET 14-3-3zeta/Dy647-pBad peptide displacement, 1 h. inhibition, % at 21.7 µM. hit rate 0.71% among 220,000. AID 781;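 active = inhibition above about 70%, limit read from the data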;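 note: 0% = full 14-3-3 plus peptide FRET controls and 100% = background without 14-3-3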
p47phox inh: blocks human p47phox regulatory protein of NADPH oxidases | P14598 | p47phox/p22phox peptide binding, fluorescence polarization, 2 h | inhibition, % at 24.7 µM | hit rate 0.53% among 220,000 | AID 1274;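 active = inhibition above about 30%, limit read from the data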;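 note: 0% = p47phox with labelled peptide and 100% = labelled peptide alone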
KCC2 secondary: confirmation of human KCC2 transport modulators; shares compounds with KCC2 mod; HEK293-KCC2, thallium flux, FluoZin2 fluorescence; active compounds read high; normalised thallium flux (F/F0 slope) at 10 µM; hit rate 15% among 3,700; AID 1713;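 active = thallium flux slope above the same plate's solvent-only control mean plus 3 SD; inconclusive = the two replicate wells disagree; inactive = no significant difference from solvent-only control wells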
KCC2 bumet counter: thallium flux despite bumetanide block in KCC2 cells, secondary assay 3; shares compounds with KCC2 mod; HEK293-KCC2 + bumetanide/ouabain, thallium flux FluoZin2; active compounds read high; normalized thallium flux at 10 µM; hit rate 49% among 3,700; AID 1714;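 active = thallium entry rate above the same plate's blocked-transporter control wells by more than 3 SD; inconclusive = the two repeat wells disagree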;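 note: raw slope of fluorescence over initial fluorescence between 10 and 20 s after thallium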
KCC2 secondary2: confirmation of human KCC2 transport modulators; shares compounds with KCC2 mod; HEK293-KCC2, thallium flux FluoZin2 fluorescence; actives lie on both sides; F/F0 rise rate, 10–20 s post-thallium; normalized thallium flux at 10 µM; hit rate 23% among 3,700;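 active = thallium flux slope more than 3 SD above or below the plate's solvent-only control mean, mostly below; inconclusive = the two repeat wells disagreed; inactive = no significant shift from solvent-only controls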;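 note: raw slope with 0.1% DMSO as baseline and bumetanide as block control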
HEK293 Tl flux: acts in parental HEK cells, KCC2 counter-screen; HEK293 parental cells, thallium flux FluoZin2, ouabain; baseline-ratio fluorescence slope, 10–20 s after thallium; hit rate 46% among 3,700; AID 1716; thallium flux rate (normalised fluorescence) at 10 µM; shares compounds with KCC2 mod;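 active = thallium flux rate significantly above the same plate's solvent-only control wells, beyond their mean plus 3 SD; inconclusive = the two replicate wells gave conflicting results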
KCC2 ouabain: confirmation of human KCC2 modulators with ouabain; shares compounds with KCC2 mod; HEK293-KCC2, thallium flux FluoZin2 fluorescence; bidirectional: low = inhibitor, high = activator; raw Tl+ flux slope (below DMSO = inhibition, above = activation) at 10 µM; hit rate 48% among 3,700;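 active = thallium flux slope beyond 3 SD from same-plate DMSO control mean in most replicates, usually higher, sometimes lower; inconclusive = repeat tests gave conflicting results; inactive = no significant difference from controls in most replicates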;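 note: slope of initial-normalized fluorescence between seconds 10 and 20 after thallium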
HEK counter2: acts in parental HEK cells, second KCC2 counter-screen | shares compounds with KCC2 mod | HEK293 parental, thallium flux FluoZin-2 fluorescence slope | thallium flux slope at 10 µM | hit rate 33% among 3,700;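 active = thallium flux slope above the same plate's solvent-control mean plus 3 SD in both duplicate wells; inconclusive = duplicate wells that disagreed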;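 note: run without ouabain in cells lacking the KCC2 cotransporter; slope of fluorescence scaled to its starting value between 10 and 20 s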
* hit, by the source's call; ? = inconclusive; nt = not tested or not shown. The list is not random: actives were taken first. Their share in the collection is about 5.8%.

SMILES	KCC2 mod	RBBP9 inhibitor	WT yeast gro inh	ROMK mod	14-3-3 Bad inh	p47phox inh	KCC2 secondary	KCC2 bumet counter	KCC2 secondary2	HEK293 Tl flux	KCC2 ouabain	HEK counter2
O=C(Nc1cccnc1)c1ccccc1NS(=O)(=O)c1ccc(F)cc1	-1.33	5.6	-15.8	-0.447	-2.6	-5.1	nt	nt	nt	nt	nt	nt
O=C1C2CCCN2C(=O)N1CCCCN1CCN(c2ccccc2)CC1 (stereo not drawn)	1.7	-7.3	-0.1	0.316	39.0	-8.1	nt	nt	nt	nt	nt	nt
CN(C)CC/C=C1\c2ccccc2Sc2ccc(Cl)cc21	0.318	0.7	86.8*	nt	-1.8	-8.4	nt	nt	nt	nt	nt	nt
O=C(C1CCN(S(=O)(=O)c2cccc3cccnc23)CC1)N1CCN(c2ccc(Cl)cc2)CC1	-3.73*	2.7	21.6	nt	-1.8	-127.5	0.00826	?	0.0308	0.00679	0.0207	0.0101
COc1ccccc1C(=O)NNC(=O)C(=O)NC(C)C	4.29*	-6.2	-13.9	0.0387	-5.7	21.5	0.0139*	0.0199*	0.0285	0.0113*	?	0.0108*
CN(c1ccccc1)S(=O)(=O)c1cccc(NC(=O)c2cncc(Br)c2)c1	-0.00806	-15.3	nt	nt	-0.8	-12.4	nt	nt	nt	nt	nt	nt
Cc1nc(NC(=S)NC(=O)c2ccccc2)sc1C	45.5*	5.5	nt	nt	-3.0	2.9	0.0146*	0.0601*	0.0339	0.0277*	0.0365*	0.0134*
N#Cc1c2n(c3c(=S)nc[nH]c13)CCCCC2	5.22*	0.8	14.0	nt	3.7	-0.8	0.00652	0.0135*	0.0321	0.0135*	?	0.0143*
O=C(Cc1cccs1)N1CCN=C1SCc1cccc(F)c1	1.76	-5.8	nt	nt	-4.7	-15.7	nt	nt	nt	nt	nt	nt
Cc1cccc(-n2c(O)c(C=Nc3ccc(O)cc3)c3ccccc3c2=O)n1	0.281	-9.9	-12.4	0.0416	-0.5	-23.3	nt	nt	nt	nt	nt	nt
Cc1occc1-c1nnc(SCC(=O)O)n1-c1ccccc1	-0.285	-1.2	nt	nt	3.7	0.3	nt	nt	nt	nt	nt	nt
COC1=C/C(=C/c2c(N)n3cc(C)sc3nc2=O)C=CC1=O	-6.56*	-6.0	2.5	-2.75	3.2	-31.7	0.00383*	-0.00151*	0.0171*	0.00281*	0.00805*	0.00599*
Cc1ccc(C)c(NC(=O)CSc2nnc([C@@H](N)Cc3ccccc3)o2)c1	-4.3*	0.6	-13.3	nt	6.9	-12.0	0.00893	0.00667	?	0.00677	0.0141*	?
O=c1cc(CSc2nnnn2-c2ccccc2)nc2scc(-c3ccccc3)n12	-4.71*	-13.3	-22.4	-0.236	1.7	-19.9	0.00883	0.00724	0.0235*	0.00652	0.0127*	0.00936
Cc1nn(C)c(C)c1S(=O)(=O)N(CC(=O)N1CCc2ccccc2C1)c1ccc(C(C)C)cc1	nt	-2.4	17.0	nt	-2.7	-7.6	?	0.00494	0.0253*	?	0.0144*	0.00935
COc1ccc(Br)cc1CN(C)CC(=O)Nc1cc(Cl)ccc1Cl	0.913	-11.4	9.5	nt	6.2	-2.8	nt	nt	nt	nt	nt	nt
Cc1oc(-c2ccccc2)cc1C(=O)NC1CCN(Cc2ccccc2)CC1	1.11	-8.3	nt	nt	-8.2	-8.8	nt	nt	nt	nt	nt	nt
CN1CCN(C(=O)CCc2nc3ccccc3n2-c2ccccc2)CC1	-0.509	-5.8	0.3	-0.0918	-5.0	-5.8	nt	nt	nt	nt	nt	nt
O=C(Nc1ccc2oc(-c3ccccc3)nc2c1)c1ccc2c(c1)OCCO2	-2.99*	-7.9	1.4	0.344	28.9	-21.7	0.0079	0.00677	0.0295	0.00705	0.0348*	?
CN1C(=O)/C(=C/c2ccccc2OCc2ccccc2)NC1=S	9.7*	4.2	-3.6	-0.00394	-0.3	-4.5	0.00877	0.0129*	0.0328	0.00983*	?	0.0104
Cc1cc(Br)ccc1OCC(=O)NNC(=O)c1cnccn1	8.78*	-3.9	13.1	0.531	5.3	-5.5	0.017	0.027*	?	0.0222*	0.0281*	0.0236*
Cc1cc(C=C2C(=O)c3ccccc3C2=O)c(C)n1-c1cccc(C(=O)O)c1	-5.37*	0.4	5.5	-0.419	-13.6	-23.9	0.0144	?	0.0203*	0.00557*	0.0101*	0.00831
C/C(=N\NC(N)=S)c1ccc2c(c1)OCCO2	1.02	1.0	nt	nt	-9.5	-5.7	nt	nt	nt	nt	nt	nt
CN(C1CCS(=O)(=O)C1)S(=O)(=O)c1cccc2nsnc12 (stereo not drawn)	nt	-3.0	-0.8	0.515	-12.4	-4.0	0.00596	0.00457	0.029	0.00774	0.0185	0.0108
COc1ccc(C(=O)C2CCCN(C(=O)c3noc4c3CCCC4)C2)c(C)c1 (stereo not drawn)	nt	-10.5	2.0	0.23	-0.3	-2.7	0.00637	0.00399	0.0279	?	0.0172	0.01
SMILES	KCC2 mod	RBBP9 inhibitor	WT yeast gro inh	ROMK mod	14-3-3 Bad inh	p47phox inh	KCC2 secondary	KCC2 bumet counter	KCC2 secondary2	HEK293 Tl flux	KCC2 ouabain	HEK counter2
COc1ccc(CN(C(=O)/C=C/C(=O)c2ccc(OC)cc2O)C(C(=O)NC2CCCCC2)c2ccncc2)cc1 (stereo not drawn)	0.818	-6.2	24.9	-0.638	-6.5	-2.2	nt	nt	nt	nt	nt	nt
O=C(NC(=S)N1CCCc2ccccc21)c1ccc([N+](=O)[O-])cc1	nt	0.7	16.2	nt	5.8	3.0	nt	nt	nt	nt	nt	nt
CCN(CC)C(=S)NC(=O)c1cccnc1	-0.0282	-2.2	-9.2	0.507	-12.8	6.2	nt	nt	nt	nt	nt	nt
CC(C)CN(Cc1cc(=O)oc2cc3c(cc12)CCCC3)CC(C)C	-0.0584	-11.3	nt	nt	0.7	-4.1	nt	nt	nt	nt	nt	nt
Cn1nnnc1SCC(=O)Nc1ccc(S(=O)(=O)N2CCOCC2)cc1	nt	-4.1	nt	nt	-8.2	-4.5	nt	nt	nt	nt	nt	nt
CCSc1nc2c(cnn2-c2ccccc2)c(=O)n1N	4.63*	1.7	nt	-0.0894	3.5	-9.4	0.0105	0.0198*	0.0306	0.0104*	0.0341*	0.0114*
N#Cc1sc(C(N)=O)c(-c2ccccc2)c1-c1ccccc1	5.14*	-4.6	nt	nt	-9.3	5.1	0.00729	0.00419	0.0295	0.00737	0.0183	0.0105
